From PubChem
E-selectin induc = E-selectin induction on HUVECs | HUVEC E-selectin immunofluorescence imaging; normalized: neutral wells 0, TNF-alpha wells 100 | AID 686992 | activation, % at 7.58 µM | 260,000 tested, 0.37% active | P16581;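 active means mean E-selectin-positive cell signal at least 10% of the positive control, reached in at least 60% of replicates, without over 20% cell loss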
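material = human umbilical vein endothelial cells (HUVEC), E-selectin induction | quantity = 3,000 cells/well | medium = EGM-2 growth medium on 0.1% gelatin-coated wells | technique = immunofluorescence imaging | read-out basis = % PE-positive cells | control set = TNF-alpha positive control, DMSO neutral control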
S100A4 MyoIIA = S100A4-myosin IIA interaction inhibition. P26447. S100A4/TAMRA-MyoIIA peptide fluorescence polarization. AID 652163. inhibition, % at 10.7 µM. 360,000 tested, 0.14% active;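 active means mean inhibition of at least 70% across replicates, with every replicate also reaching that level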
Target sequence (P26447 whole entry, looked up): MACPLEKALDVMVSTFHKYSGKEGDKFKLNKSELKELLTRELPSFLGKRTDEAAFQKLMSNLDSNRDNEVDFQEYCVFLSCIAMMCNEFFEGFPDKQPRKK
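System – human S100A4 monomer protein, biochemical binding assay · Buffer or medium – Calcium-containing HEPES buffer, pH 7.2 · Timing – 5 min between mix addition and reading · Also added – TAMRA-labelled myosin IIA heavy-chain peptide probe, 5 nM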
SIRT5 inh = inhibitors of human sirtuin-5 desuccinylase | Q9NXA8 | Purified SirT5, succinyl-peptide AMC, trypsin-coupled fluorescence | inhibition, % at 15 µM | 330,000 tested, 1.1% active | AID 652115; in the data active means inhibition above about 15%
Target sequence (Q9NXA8 whole entry, looked up): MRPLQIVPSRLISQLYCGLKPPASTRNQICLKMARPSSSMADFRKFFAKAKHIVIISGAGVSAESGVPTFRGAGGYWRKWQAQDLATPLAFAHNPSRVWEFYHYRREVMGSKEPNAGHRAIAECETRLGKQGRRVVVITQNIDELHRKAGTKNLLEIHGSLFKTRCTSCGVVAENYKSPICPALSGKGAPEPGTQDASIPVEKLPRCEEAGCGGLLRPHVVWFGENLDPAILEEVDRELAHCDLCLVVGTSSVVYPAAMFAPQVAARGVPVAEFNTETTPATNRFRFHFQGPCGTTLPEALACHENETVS
miR-122 sensor = miR-122 inhibition in Huh7 cells; Huh7 miR-122 Renilla luciferase sensor, 48 h; neutral wells = 0, positive control = 100; activation (reporter increase), % at 12.5 µM; 340,000 tested, 0.3% active; AID 602342;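 active means mean replicate activation score at least 90 and every replicate individually at or above 90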;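 further: higher luciferase means less miR-122 activity so hits act as miR-122 inhibitors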
FGF22 binding = FGF22 (human) thermal shift binding. recombinant FGF22 thermal shift, SYPRO orange fluorescence; percent of sucrose octasulfate shift, DMSO zero. Q9HCT0. activity (Tm shift, normalised), % at 9.99 µM. 340,000 tested, 1.5% active;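 active means mean Tm shift, scaled 0 neutral to 100 positive control, at about 1.3% or above, every replicate too, limit read from the data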
Target sequence (Q9HCT0 whole entry, looked up): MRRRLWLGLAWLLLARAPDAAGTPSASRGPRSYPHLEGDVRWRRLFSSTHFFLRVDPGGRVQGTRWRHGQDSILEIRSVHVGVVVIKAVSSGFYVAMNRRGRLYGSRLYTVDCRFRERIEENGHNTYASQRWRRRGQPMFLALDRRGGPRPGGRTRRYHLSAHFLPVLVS
* = called active by the depositor; / = no result given; [ ] = remark or other dose. This is a sample that favours compounds with a hit; in the whole collection about 2.5% have one here.

SMILES | E-selectin induc | S100A4 MyoIIA | SIRT5 inh | miR-122 sensor | FGF22 binding
CC(C)CSc1n[nH]c(=S)s1 | / | -2 | 1 | 6 | 43*
CCOC(=O)Cc1csc(NC(=O)c2cc(C)cc(C)c2)n1 | / | -3 | 16* | 5 | 0
C[C@@H]1CN([C@@H](C)CO)C(=O)c2cc(NC(=O)Nc3cccc4ccccc34)ccc2O[C@@H](C)CCCCO[C@H]1CN(C)C(=O)CCCN(C)C | 4 | 15 | 0 | 3[16.7 µM] | 0
CCc1cc(C(c2ccc(F)cc2)N2CCOCC2)c(NC(=O)c2ccccc2)s1 (centres undefined) | / | / | / | 10 | /
Cc1cc(C)nc(NC(C)(C)C(=O)O)n1 | 6 | 0 | 1 | / | 44*
O=C(CC(C(=O)O)c1ccc(Cl)cc1)c1ccc(Br)cc1 (centres undefined) | 0 | 0 | 17* | / | 0
CCN(CC)C(=O)CC(c1ccc(N(C)C)cc1)c1c(OC)cc(OC)c2ccc(=O)oc12 (centres undefined) | 0 | -2 | -4 | 3 | 0
COC(=O)[C@H]1[C@H](CO)[C@H]2Cn3c(ccc(/C=C/c4ccccc4)c3=O)[C@H]2N1CC1CCCCC1 | 0 | / | / | 2[16.7 µM] | /
CO[C@H]1CN(C)C(=O)c2ccc(NS(=O)(=O)c3ccc(Cl)cc3)cc2OC[C@H](C)NC[C@@H]1C | 0 | -19 | -2 | / | 0
CCCCN1C(=O)C(CC(=O)NCC2CCCCC2)CC(C(=O)N(C)C)=C1C (centres undefined) | / | -1 | -5 | 0 | 0
CC(C)(C)C(=O)c1c(N)[nH]c(C(=O)c2ccccc2)c1-c1ccc(Br)cc1 | 0 | -6 | 20* | / | 0
O=C(O)CSc1ccc(Oc2ccc(SCC(=O)O)cc2)cc1 | / | 0 | 3 | -5 | 43*
CCOc1cc(NC(=S)NCC2CCCO2)c(OCC)cc1NC(=O)c1ccccc1 (centres undefined) | / | / | / | -2 | /
COc1ccccc1CNC(=O)COc1cccnc1[N+](=O)[O-] | / | -1 | -3 | -1 | 0
NC(=O)CSc1nc2ccccc2n1-c1ccccc1 | / | 6 | 26* | 1 | 0
CO[C@H]1CN(C)C(=O)c2ccc(NC(=O)C3CCOCC3)cc2OC[C@H](C)NC[C@@H]1C | 0 | 3 | -2 | / | /
COc1ccc(NS(=O)(=O)c2cc(NC(=O)C3CC3)ccc2N2CCOCC2)cc1 | 1 | -1 | -3 | 87 | 0
COc1cccc(NC(=O)N2CC(=O)N3[C@H](CO)[C@@H](c4ccc(C#CCC5CCCC5)cc4)[C@@H]3C2)c1 | 0 | -2 | 24* | / | 0
CCOC(=O)C1(CC2CC2)CCN(Cc2cn[nH]c2-c2cccc(F)c2)CC1 | / | 6 | 17* | / | 44*
Cc1cccc(S(=O)(=O)N2C[C@@H]3[C@H](c4ccccc42)[C@H](CO)N3C(=O)CC2CC2)c1 | -1 | 8 | -1 | 25[16.7 µM] | 0
CC(=NNC(=O)c1ccncc1)c1ccccc1O | 0 | -4 | 0 | 1 | 0
C[C@@H]1CCCCO[C@H](CN(C)S(C)(=O)=O)[C@@H](C)CN([C@H](C)CO)C(=O)c2cc(NS(C)(=O)=O)ccc2O1 | 0 | / | / | 0[16.7 µM] | 0
COc1ccc(NC(=O)c2cc(S(=O)(=O)N3CCCC3)c[nH]2)cc1 | 0 | -12 | 2 | 25 | 0
COc1ccc(CCNC(=O)CN(c2cc([N+](=O)[O-])ccc2OC)S(C)(=O)=O)cc1OC | / | 0 | -1 | / | 43*
COc1ccc(S(=O)(=O)CCC(=O)N2CCN(c3ccccc3F)CC2)cc1 | / | 6 | -4 | / | 44*
SMILES | E-selectin induc | S100A4 MyoIIA | SIRT5 inh | miR-122 sensor | FGF22 binding
Cc1ccc(NC(=O)CN(C)C(=O)c2ccc(S(=O)(=O)N(C)c3ccccc3)cc2)cc1 | 0 | 35 | 1 | -4 | 43*
CCOC(=O)c1ccc(NC(=S)NCCc2ccccc2F)cc1 | 0 | -7 | 0 | / | 44*
O=S(=O)(c1ccc(F)cc1)N1CCCCN2[C@@H](CO)[C@H](c3ccc(C#CC4CCCC4)cc3)[C@@H]2C1 | / | 0 | 27* | -26[16.7 µM] | -1
CC1CN(C(=O)COC(=O)CSc2ccc(C(N)=O)cc2[N+](=O)[O-])CC(C)O1 (centres undefined) | 219* | -2 | 1 | / | 0
CC(=O)Cc1nsc(Nc2ccc(Cl)cc2)n1 | / | 2 | 1 | / | 43*
C[C@@H]1CN([C@@H](C)CO)C(=O)c2ccccc2-c2ccccc2CO[C@@H]1CN(C)C(=O)C1CC1 | 0 | -7 | 0 | / | 0
COc1ccc2c3c(cccc13)C(=O)CC2 | 0 | 166* | 1 | / | 0
O=C(N/N=C/c1ccc(Cl)s1)C(O)c1ccccc1 (centres undefined) | / | 0 | / | 123* | 0
C/C=C/c1ccc2c(c1)O[C@H](CN(C)CC1CCCC1)[C@@H](C)CN([C@H](C)CO)S2(=O)=O | 1 | -9 | 15* | 66[16.7 µM] | 0
C[C@H](NC(=O)C[C@H]1C=C[C@@H](NC(=O)C2CC2)[C@@H](CO)O1)c1ccccc1 | 0 | 5 | 5 | / | 0
C[C@H](CO)N1C[C@H](C)[C@H](CN(C)Cc2ccc(C(F)(F)F)cc2)Oc2c(NC(=O)C3CC3)cccc2C1=O | -1 | -11 | -4 | 13[16.7 µM] | 0
COc1ccc(NC(=O)CN2C(=O)N(C)Cc3ccccc32)c(C)c1 | / | -6 | -1 | / | 44*
CCCNC(=O)N1CC2(C1)CN(C(=O)CC1CC1)[C@@H](CO)c1[nH]c3cc(OC)ccc3c12 | 0 | / | / | / | /
COc1ccc(CN2CC3(CN(C(=O)C4CCC4)C3)c3c(n(C)c4cc(OC)ccc34)[C@@H]2CO)cc1 | 0 | -6 | / | / | 0
COc1ccc(-n2ccc(=O)c(C(=O)O)n2)cc1 | / | 4 | -1 | -3 | 0
CCc1ccccc1NC(=O)CCN1C(=O)C2C3CCC(C3)C2C1=O (centres undefined) | / | -1 | -4 | / | 44*
